Measurements published in ChEMBL document CHEMBL1932928, “II. Novel HCV NS5B polymerase inhibitors: discovery of indole C2 acyl sulfonamides” (Bioorg Med Chem Lett, 2012).

Assays:
Hepatitis C virus = test: Antiviral activity against HCV 1b con1 assessed as inhibition of viral RNA replication after 3 days by RT-PCR analysis; type: functional, organism-based, Hepacivirus hominis; conditions: Con1, 72 h
Summary of the method: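 Genotype 1b-Con1 replicon cells were seeded at 5000/well one day before dosing. Inhibitor was added at 0.5% final DMSO in medium with 5% FBS, and cells were harvested after 3 days. Replicon RNA was quantified by Taqman real-time RT-PCR normalized to GAPDH RNA. EC50 came from 10 serial twofold dilutions in duplicate.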

[1] = Inhibition of HCV NS5B Cdelta21 RNA polymerase activity assessed as incorporation of [33P]-CTP into heteropolymer RNA template after 150 mins; set-up: species or system Hepacivirus hominis
Summary of the method: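 Radiolabeled nucleotide incorporation using 30 nM NS5B (Δ21) with 100 nM heteropolymer RNA template and 0.25 mM trinucleotide initiator. Buffer: 20 mM HEPES pH 7.3, 7.5 mM DTT, 20 units/mL RNasin, 10 mM MgCl₂, 60 mM NaCl, BSA, GTP/ATP/UTP, [³³P]-CTP with 20 nM CTP. Run 150 min at room temperature, EDTA-stopped, filter-washed, incorporated label counted. IC50 from 10 twofold dilutions in duplicate.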

EC50 (Hepatitis C virus)	IC50 [1]	Structure (SMILES)
100 nM	24 nM	Nc1cc(Cn2c(C(=O)NS(=O)(=O)c3ccc(O)cc3)c(-c3ccc[nH]c3=O)c3cc(Cl)ccc32)ccn1
8300 nM	> 20000 nM	N#Cc1c(-c2ccc[nH]c2=O)c2cc(Cl)ccc2n1Cc1ccnc(N)c1
	> 20000 nM	CCOC(=O)c1c(-c2ccc[nH]c2=O)c2cc(Cl)ccc2n1Cc1ccnc(N)c1
300 nM	18 nM	CS(=O)(=O)NC(=O)c1c(-c2ccc[nH]c2=O)c2cc(Cl)ccc2n1Cc1ccnc(N)c1
	7000 nM	Nc1cc(Cn2c(CC(=O)O)c(-c3ccc[nH]c3=O)c3cc(Cl)ccc32)ccn1
	2200 nM	CS(=O)(=O)NC(=O)Cc1c(-c2ccc[nH]c2=O)c2cc(Cl)ccc2n1Cc1ccnc(N)c1
	> 20000 nM	CS(=O)(=O)NCc1c(-c2ccc[nH]c2=O)c2cc(Cl)ccc2n1Cc1ccnc(N)c1
2200 nM	29 nM	Nc1cc(Cn2c(C(=O)NS(N)(=O)=O)c(-c3ccc[nH]c3=O)c3cc(Cl)ccc32)ccn1
600 nM	12 nM	Nc1cc(Cn2c(C3=NS(=O)(=O)c4ccccc4N3)c(-c3ccc[nH]c3=O)c3cc(Cl)ccc32)ccn1
230 nM	33 nM	CS(=O)(=O)NC(=O)c1c(-c2ccc[nH]c2=O)c2cc(Cl)ccc2n1Cc1ccccc1F
2200 nM	41 nM	CS(=O)(=O)NC(=O)c1c(-c2ccc[nH]c2=O)c2cc(Cl)ccc2n1Cc1ccc(F)cc1F
	3000 nM	CCNS(=O)(=O)c1c(-c2ccc[nH]c2=O)c2cc(Cl)ccc2n1Cc1ccc(F)cc1F
	2700 nM	NS(=O)(=O)c1c(-c2ccc[nH]c2=O)c2cc(Cl)ccc2n1Cc1ccc(F)cc1F
8000 nM	570 nM	O=c1[nH]cccc1-c1c(-c2nc3ccccc3[nH]2)n(Cc2ccc(F)cc2F)c2ccc(Cl)cc12
3000 nM	27 nM	CS(=O)(=O)NC(=O)c1c(-c2c[nH]c(=O)[nH]c2=O)c2cc(Cl)ccc2n1Cc1ccnc(N)c1
120 nM	6 nM	CS(=O)(=O)NC(=O)c1c(-c2ccc[nH]c2=O)c2cc(C(F)(F)F)ccc2n1Cc1ccccc1F
700 nM	15 nM	CS(=O)(=O)NC(=O)c1c(-n2c(=O)[nH]c3cscc3c2=O)c2cc(C(F)(F)F)ccc2n1Cc1ccccc1F
600 nM	18 nM	CCS(=O)(=O)NC(=O)c1c(-c2ccc[nH]c2=O)c2cc(Cl)ccc2n1Cc1ccnc(N)c1
1000 nM	31 nM	CC(C)(C)S(=O)(=O)NC(=O)c1c(-c2ccc[nH]c2=O)c2cc(Cl)ccc2n1Cc1ccnc(N)c1
400 nM	16 nM	Nc1cc(Cn2c(C(=O)NS(=O)(=O)c3ccccc3)c(-c3ccc[nH]c3=O)c3cc(Cl)ccc32)ccn1
1200 nM	24 nM	Nc1cc(Cn2c(C(=O)NS(=O)(=O)Cc3ccccc3)c(-c3ccc[nH]c3=O)c3cc(Cl)ccc32)ccn1
270 nM	5 nM	O=C(NS(=O)(=O)C1CC1)c1c(-c2ccc[nH]c2=O)c2cc(Cl)ccc2n1Cc1ccccc1F

EC50 (Hepatitis C virus)	IC50 [1]	Structure (SMILES)
400 nM	13 nM	CC(C)S(=O)(=O)NC(=O)c1c(-c2ccc[nH]c2=O)c2cc(Cl)ccc2n1Cc1ccccc1F
1400 nM	28 nM	O=C(NS(=O)(=O)C1CCCC1)c1c(-c2ccc[nH]c2=O)c2cc(Cl)ccc2n1Cc1ccccc1F
2800 nM	8 nM	O=C(NS(=O)(=O)CCCCl)c1c(-c2ccc[nH]c2=O)c2cc(Cl)ccc2n1Cc1ccccc1F
470 nM	5 nM	CS(=O)(=O)NCCS(=O)(=O)NC(=O)c1c(-c2ccc[nH]c2=O)c2cc(Cl)ccc2n1Cc1ccccc1F
500 nM	22 nM	COc1ccc(S(=O)(=O)NC(=O)c2c(-c3ccc[nH]c3=O)c3cc(Cl)ccc3n2Cc2ccnc(N)c2)cc1
600 nM	19 nM	Cc1ccc(S(=O)(=O)NC(=O)c2c(-c3ccc[nH]c3=O)c3cc(Cl)ccc3n2Cc2ccnc(N)c2)cc1
800 nM	31 nM	Nc1cc(Cn2c(C(=O)NS(=O)(=O)c3ccccc3F)c(-c3ccc[nH]c3=O)c3cc(Cl)ccc32)ccn1
1500 nM	43 nM	Nc1cc(Cn2c(C(=O)NS(=O)(=O)c3cccc(Cl)c3)c(-c3ccc[nH]c3=O)c3cc(Cl)ccc32)ccn1
700 nM	28 nM	Nc1cc(Cn2c(C(=O)NS(=O)(=O)c3cc(F)ccc3F)c(-c3ccc[nH]c3=O)c3cc(Cl)ccc32)ccn1
700 nM	26 nM	Nc1cc(Cn2c(C(=O)NS(=O)(=O)c3cc(F)cc(F)c3)c(-c3ccc[nH]c3=O)c3cc(Cl)ccc32)ccn1
1600 nM	49 nM	Nc1cc(Cn2c(C(=O)NS(=O)(=O)c3ccc(F)cc3F)c(-c3ccc[nH]c3=O)c3cc(Cl)ccc32)ccn1
1900 nM	34 nM	Cc1cc(F)ccc1S(=O)(=O)NC(=O)c1c(-c2ccc[nH]c2=O)c2cc(Cl)ccc2n1Cc1ccnc(N)c1
1700 nM	28 nM	Nc1cc(Cn2c(C(=O)NS(=O)(=O)c3ccccc3N)c(-c3ccc[nH]c3=O)c3cc(Cl)ccc32)ccn1
1000 nM	36 nM	Nc1cccc(S(=O)(=O)NC(=O)c2c(-c3ccc[nH]c3=O)c3cc(Cl)ccc3n2Cc2ccnc(N)c2)c1
400 nM	35 nM	Nc1ccc(S(=O)(=O)NC(=O)c2c(-c3ccc[nH]c3=O)c3cc(Cl)ccc3n2Cc2ccnc(N)c2)cc1
1700 nM	36 nM	N#Cc1ccc(S(=O)(=O)NC(=O)c2c(-c3ccc[nH]c3=O)c3cc(Cl)ccc3n2Cc2ccnc(N)c2)cc1
1100 nM	32 nM	COC(=O)c1ccc(S(=O)(=O)NC(=O)c2c(-c3ccc[nH]c3=O)c3cc(Cl)ccc3n2Cc2ccnc(N)c2)cc1
300 nM	27 nM	COC(=O)c1cccc(S(=O)(=O)NC(=O)c2c(-c3ccc[nH]c3=O)c3cc(Cl)ccc3n2Cc2ccnc(N)c2)c1
1900 nM	34 nM	Nc1cc(Cn2c(C(=O)NS(=O)(=O)c3cccc(S(N)(=O)=O)c3)c(-c3ccc[nH]c3=O)c3cc(Cl)ccc32)ccn1
11 nM		CS(=O)(=O)Nc1cccc(S(=O)(=O)NC(=O)c2c(-c3ccc[nH]c3=O)c3cc(Cl)ccc3n2Cc2ccnc(N)c2)c1
500 nM	20 nM	CS(=O)(=O)Nc1ccc(S(=O)(=O)NC(=O)c2c(-c3ccc[nH]c3=O)c3cc(Cl)ccc3n2Cc2ccnc(N)c2)cc1
20 nM	18 nM	CS(=O)(=O)Nc1cccc(S(=O)(=O)NC(=O)c2c(-c3ccc[nH]c3=O)c3cc(Cl)ccc3n2Cc2ccccc2F)c1
